Test results taken from ChEMBL document CHEMBL4257543, “Structural optimization and antibacterial evaluation of rhodomyrtosone B analogues against MRSA strains” (Medchemcomm, 2018).
Values after ≈ are worked out from the molar mass of the structure shown. Active and inactive are the calls of the source. The calls are words filed in the database; no cut-off is given here.

Assays:
Staphylococcus aureus [1] = assay: Antibacterial activity against methicillin-resistant Staphylococcus aureus JCSC 4788 by micro dilution susceptibility test; type: functional
Method in brief: (§1)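 Microbroth dilution MIC in Mueller–Hinton broth following CLSI guidelines, vancomycin as positive control; resazurin added as visible growth indicator. Assays run at least in triplicate.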

Staphylococcus aureus [2] = assay: Selectivity ratio of MIC for methicillin-resistant Staphylococcus aureus JCSC 4469 to MIC for methicillin-resistant Staphylococcus aureus JCSC 4788; type: functional
Paenibacillus polymyxa = assay: Antibacterial activity against Bacillus polymyxa ATCC 842 by micro dilution susceptibility test; type: functional
Method in brief: (§2)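 Microbroth dilution MIC in Mueller–Hinton broth following CLSI guidelines, with vancomycin as positive control; assays run at least in triplicate.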

Escherichia coli = assay: Antibacterial activity against Escherichia coli ATCC 8739 by micro dilution susceptibility test; type: functional; method in brief: as §2
SF-268 = assay: Cytotoxicity against human SF268 cells by MTT assay; type: cell-based
Method in brief: (§3)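 MTT viability assay after 24 h exposure to compound at 1.5625–100 µg mL⁻¹; control cells received DMSO at 0.5% (highest test-well level); IC50 given as mean ± SD of at least triplicate runs.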

Staphylococcus aureus [3] = assay: Induction of cytoplasmic membrane hyperpolarization in methicillin-resistant Staphylococcus aureus JCSC 4788 at 4 to 8 times MIC measured up to 9 mins by Disc3(5) staining based fluorescence spectrophotometric method; type: functional, organism-based
Method in brief: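 Exponential-phase MRSA JCSC 4788 washed and set to OD620 0.1 in 5 mM HEPES pH 7. Cells loaded with 0.4 μM DiSC3(5) plus 100 mM KCl for 20 min at 37 °C with agitation. Compound added at 0.5–8× MIC and fluorescence followed at ex 660/em 670 nm; mean ± SD.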

Staphylococcus aureus [4] = assay: Bactericidal activity against methicillin-resistant Staphylococcus aureus JCSC 4788 assessed as bacterial killing at 4 MIC measured within 0.5 hrs by time kill assay relative to control; type: functional
Method in brief: (§4)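 Time-kill per CLSI: overnight MRSA JCSC 4788 adjusted in 0.85% NaCl to 10^6–10^7 CFU mL−1 and exposed to 0.5×, 1×, 2× and 4× MIC at 35 °C, vancomycin as comparator. Viable plate counts at 0.5, 2, 4, 8 and 24 h; two independent experiments.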

[5] = Selectivity ratio of IC50 for mouse RAW264.7 cells to MIC for methicillin-resistant Staphylococcus aureus JCSC 4788; type: toxicity
Method in brief: (§5)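 Ratio of 24 h MTT cytotoxicity IC50 (compound 1.5625–100 μg mL−1, 0.5% DMSO control) to MIC against MRSA JCSC 4788 from CLSI microbroth dilution in MHB; IC50 values expressed as mean ± SD.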

Candida albicans = assay: Antibacterial activity against Candida albicans ATCC 10231 by micro dilution susceptibility test; type: functional; method in brief: as §2
Bacillus cereus = assay: Antibacterial activity against Bacillus cereus ATCC 10876 by micro dilution susceptibility test; type: functional; method in brief: as §2
Staphylococcus aureus [6] = assay: Bactericidal activity against methicillin-resistant Staphylococcus aureus JCSC 4788 assessed as reduction in colony forming units at 4 times MIC measured after 4 hrs by time kill assay relative to control; type: functional; design: scale not given: the % may be the effect or the level left; method in brief: as §4
Enterococcus faecium = assay: Antibacterial activity against vancomycin-resistant Enterococcus faecium by micro dilution susceptibility test; type: functional; method in brief: as §1
Salmonella typhi = assay: Antibacterial activity against Salmonella typhi CMCC 44102 by micro dilution susceptibility test; type: functional, Salmonella enterica subsp. enterica serovar Typhi; details: Salmonella enterica; method in brief: as §1
Staphylococcus aureus [7] = assay: Bactericidal activity against methicillin-resistant Staphylococcus aureus JCSC 4788 assessed as bacterial killing at 2 MIC measured within 2 hrs by time kill assay relative to control; type: functional; method in brief: as §4
RAW264.7 = assay: Cytotoxicity against mouse RAW264.7 cells by MTT assay; type: cell-based; method in brief: as §3
[8] = Selectivity ratio of IC50 for human SF268 cells to MIC for methicillin-resistant Staphylococcus aureus JCSC 4788; type: toxicity; method in brief: as §5
Staphylococcus aureus [9] = assay: Antibacterial activity against methicillin-resistant Staphylococcus aureus JCSC 2172 by micro dilution susceptibility test; type: functional; method in brief: as §1
Staphylococcus aureus [10] = assay: Antibacterial activity against methicillin-resistant Staphylococcus aureus JCSC 4744 by micro dilution susceptibility test; type: functional; method in brief: as §1
Staphylococcus aureus [11] = assay: Antibacterial activity against methicillin-resistant Staphylococcus aureus JCSC 3063 by micro dilution susceptibility test; type: functional; method in brief: as §1
[12] = Selectivity ratio of IC50 for human MCF7 cells to MIC for methicillin-resistant Staphylococcus aureus JCSC 4788; type: toxicity; method in brief: as §5
Staphylococcus aureus [13] = assay: Selectivity ratio of MIC for methicillin-resistant Staphylococcus aureus JCSC 3063 to MIC for methicillin-resistant Staphylococcus aureus JCSC 4788; type: functional
Staphylococcus aureus [14] = assay: Selectivity ratio of MIC for methicillin-resistant Staphylococcus aureus JCSC 2172 to MIC for methicillin-resistant Staphylococcus aureus JCSC 4788; type: functional
Staphylococcus aureus [15] = assay: Selectivity ratio of MIC for methicillin-resistant Staphylococcus aureus JCSC 4744 to MIC for methicillin-resistant Staphylococcus aureus JCSC 4788; type: functional
Staphylococcus aureus [16] = assay: Antibacterial activity against Staphylococcus aureus ATCC 29213 by micro dilution susceptibility test; type: functional; method in brief: as §1
Shigella dysenteriae = assay: Antibacterial activity against Shigella dysenteriae CMCC 51252 by micro dilution susceptibility test; type: functional; method in brief: as §1

CCCCCCCC(=O)c1c(O)cc(O)c2c1OC1=C(C(=O)C(C)(C)C(=O)C1(C)C)C2CC(C)C (stereo not given)
MIC (Staphylococcus aureus [1]): 0.25 to 0.5 µg/mL (≈ 0.516 to 1.03 µM) | Selectivity ratio (Staphylococcus aureus [2]): 0.5 - 2 | MIC (Paenibacillus polymyxa): > 32 µg/mL | MIC (Escherichia coli): > 32 µg/mL | IC50 (SF-268): 10.2 µg/mL (≈ 20.9 µM) | Activity (Staphylococcus aureus [3]): Active | Activity (Staphylococcus aureus [4]): >90% | Selectivity ratio [5]: 22.4 | MIC (Candida albicans): > 32 µg/mL | MIC (Bacillus cereus): 0.5 µg/mL (≈ 1.03 µM) | Activity (Staphylococcus aureus [6]): 99.9% | MIC (Enterococcus faecium): 2 µg/mL (≈ 4.13 µM) | MIC (Salmonella typhi): > 32 µg/mL | Activity (Staphylococcus aureus [7]): >90% | IC50 (RAW264.7): 5.6 µg/mL (≈ 11.6 µM) | Selectivity ratio [8]: 40.6 | MIC (Staphylococcus aureus [9]): 0.25 µg/mL (≈ 0.516 µM) | MIC (Staphylococcus aureus [10]): 0.125 µg/mL (≈ 0.258 µM) | MIC (Staphylococcus aureus [11]): 0.25 µg/mL (≈ 0.516 µM) | Selectivity ratio [12]: 39.9 | Selectivity ratio (Staphylococcus aureus [13]): 0.5 - 2 | Selectivity ratio (Staphylococcus aureus [14]): 0.5 - 2 | Selectivity ratio (Staphylococcus aureus [15]): 0.5 - 2 | MIC (Staphylococcus aureus [16]): 0.5 µg/mL (≈ 1.03 µM) | MIC (Shigella dysenteriae): > 32 µg/mL
